Test results taken from ChEMBL document CHEMBL4651341, “The discovery of a novel series of compounds with single-dose efficacy against juvenile and adult Schistosoma species” (PLoS Negl Trop Dis, 2021).

What was measured:
[1] = Concentration required to kill 50% HepG2 cells as detected by MTT staining; type: toxicity, cell-based; settings: homo sapiens, read-out: TC50 (the source's name)
Schistosoma mansoni [2] = assay: Concentration required to kill 50% of 21 day old worms 5 days after drug treatment.; type: functional, organism-based; settings: Puerto Rican, 120 h
Summary of the method: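 Juvenile S. mansoni (Puerto Rican strain) were perfused from CD1 mice 3 weeks post-infection and washed. They were cultured 6–8 per well in 200 µL DMEM with 2 mM glutamine, penicillin/streptomycin and 10% FCS at 37 °C, 5% CO2. Viability of individual worms was scored on day 5 after dosing (120 h).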

[3] = Mean plasma concentration at 4h in Swiss albino male mice at […] per compound (administered orally in a mixture of 5 compounds to 3 mice) assessed by LCMS/MS.; type: ADME, organism-based; settings: mouse, po
[4] = Mean time to peak plasma concentration in Swiss albino male mice at […] per compound (administered orally in a mixture of 5 compounds to 3 mice) assessed by LCMS/MS.; type: ADME, organism-based; settings: mouse, po
Schistosoma mansoni [5] = assay: Concentration required to kill 50% of 42 day old worms 5 days after drug treatment.; type: functional, organism-based; settings: Puerto Rican, 120 h
Summary of the method: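 Adult S. mansoni were perfused from CD1 mice 6 weeks post-infection and washed. They were cultured 3 pairs per well in 1 mL DMEM with 2 mM glutamine, penicillin/streptomycin and 10% FCS […] at 37 °C, 5% CO2. Viability of individual worms was scored on day 5 (120 h).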

[6] = Mean observed clearance in Swiss albino male mice at 1 mg/kg per compound (administered iv in a mixture of 5 compounds to 3 mice) assessed by LCMS/MS.; type: ADME, organism-based; settings: male, Swiss albino, mouse, in vivo, read-out: Clearance (converted)
Summary of the method: (§1)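 Male Swiss albino mice (~30 g), 3 per experiment, mostly dosed as mixtures of 5 compounds iv via the lateral tail vein. Vehicle: 10% DMSO/90% 50 mM Na2HPO4 with 0.5% Tween-80. Blood sampled at 5, 15, 30 min and 1, 2, 4, 8, 24 h. Plasma stored at −20 °C and quantified by LC-MS after acetonitrile precipitation.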

[7] = Mean oral bioavailability in Swiss albino male mice at […] per compound (administered in a mixture of 5 compounds to 3 mice) assessed by LCMS/MS.; also: dose 2.5 mg/kg; type: ADME, organism-based; settings: male, Swiss albino, mouse, in vivo, read-out: Bioavailability
[8] = Mean AUC inf in Swiss albino male mice at 1 mg/kg per compound (administered iv in a mixture of 5 compounds to 3 mice) assessed by LCMS/MS.; type: ADME, organism-based; settings: male, Swiss albino, mouse, in vivo; summary of the method: as §1
[9] = Mean volume of distribution at steady state in Swiss albino male mice at 1 mg/kg per compound (administered iv in a mixture of 5 compounds to 3 mice) assessed by LCMS/MS.; type: ADME, organism-based; settings: mouse, in vivo, read-out: Volume
Summary of the method: (§2)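 Male Swiss albino mice (~30 g), 3 per experiment, mostly dosed as mixtures of 5 compounds iv via the lateral tail vein. Vehicle: 10% DMSO/90% 50 mM Na2HPO4 with 0.5% Tween-80. Plasma stored at −20 °C and quantified by LC-MS after acetonitrile precipitation.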

[10] = Mean plasma concentration at 24h in Swiss albino male mice at […] per compound (administered orally in a mixture of 5 compounds to 3 mice) assessed by LCMS/MS.; type: ADME, organism-based; settings: mouse, po
[11] = Mean half-life in Swiss albino male mice at 1 mg/kg per compound (administered iv in a mixture of 5 compounds to 3 mice) assessed by LCMS/MS.; type: ADME, organism-based; settings: mouse, in vivo; summary of the method: as §2

SMILES	EC50 (Schistosoma mansoni [2]) [nM]	further results
CS(=O)(=O)c1ccc(-c2cnc3ccc(-c4cccc(S(C)(=O)=O)c4)nn23)cc1	24900	CC50 [1]: 11900 nM
Cn1cc(-c2cn3c(-c4ccc(O)cc4)cnc3cn2)cn1	> 25000	
COc1ccc(-c2cnc3cnc(-c4ccc(C(C)C)cc4)cn23)cc1	> 25000	
OCCn1cc(-c2cn3c(-c4ccc(O)cc4)cnc3cn2)cn1	> 25000	
CC(C)c1nn2cnc(-c3ccc(F)c(C(F)(F)F)c3)cc2c1-c1ccc2[nH]ncc2c1F		concentration at 4 h [3]: 332 ng/mL; Tmax [4]: 120 min
CC(C)Oc1cccc(-c2cn3c(-c4ccc5[nH]ncc5c4F)c(C(F)(F)F)nc3cn2)c1	26.4	EC50 (Schistosoma mansoni [5]): 17.3 nM; CC50 [1]: 13200 nM
Fc1ccc(-c2cn3c(-c4ccc5[nH]ncc5c4F)c(C4CC4)nc3cn2)cc1C(F)(F)C(F)(F)F	36.8	EC50 (Schistosoma mansoni [5]): 23.2 nM
Cn1ccc(-c2cn3c(-c4ccc(O)cc4)cnc3cn2)n1	> 25000	
Oc1ccc(-c2cnc3cnc(-c4cnn(C5CCCC5)c4)cn23)cc1	> 25000	
CS(=O)(=O)Nc1cccc(-c2cn3c(-c4ccc(O)cc4)cnc3cn2)c1	> 25000	
Oc1ccc(-c2cnc3cnc(C4=COCCC4)cn23)cc1	> 25000	clearance [6]: 177 mL/min/kg; bioavailability [7]: 0.01%; AUC(0-inf) [8]: 52.2 ng·h/mL; Tmax [4]: 0.6 min
Cc1nc2cnc(-c3ccc(F)c(S(F)(F)(F)(F)F)c3)cn2c1-c1ccc2[nH]ncc2c1F	77	EC50 (Schistosoma mansoni [5]): 26.2 nM
Oc1ccc(-c2cnc3cnc(-c4cccc(-c5ccn[nH]5)c4)cn23)cc1	> 25000	
CC(C)c1cccc(-c2cn3c(-c4ccc(OC(F)(F)F)cc4)cnc3cn2)c1	> 25000	
Cn1ncc2c(-c3cn4c(-c5ccc(O)cc5)cnc4cn3)cccc21	19000	
Cn1cncc1-c1cn2c(-c3ccc(O)cc3)cnc2cn1	> 25000	
Cn1cccc(-c2cn3c(-c4ccc(O)cc4)cnc3cn2)c1=O	> 25000	
Cc1nc2cnc(-c3cccc(C(F)(F)F)c3)cn2c1-c1ccc(O)cc1	1420	EC50 (Schistosoma mansoni [5]): < 615 nM
CC(C)c1cc(-c2cn3c(-c4ccc5[nH]ncc5c4F)c(C(F)(F)F)nc3cn2)ccn1	91.7	EC50 (Schistosoma mansoni [5]): 37 nM; CC50 [1]: 9530 nM
Oc1ccc(-c2cnc3cnc(-c4cnn(Cc5ccccc5)c4)cn23)cc1	> 25000	
Cc1c(-c2c(C(F)(F)F)nc3cnc(-c4ccc(F)c(C(F)(F)F)c4)cn23)ccc2[nH]ncc12	760	concentration at 4 h [3]: 250 ng/mL; Vd [9]: 7.87 L/kg; clearance [6]: 4.3 mL/min/kg; concentration at 24 h [10]: 98.1 ng/mL; half-life [11]: 1420 min; bioavailability [7]: 65.2%; AUC(0-inf) [8]: 2000 ng·h/mL; Tmax [4]: 40 min

SMILES	EC50 (Schistosoma mansoni [2]) [nM]	further results
Cn1ncc2cc(-c3cn4c(-c5ccc(O)cc5)cnc4cn3)ccc21	21400	
COc1cccc(-c2cn3c(-c4ccc(O)cc4)cnc3cn2)n1	> 25000	
Cn1nc(C(F)(F)F)cc1-c1cn2c(-c3ccc(O)cc3)cnc2cn1	> 25000	
CC(C)c1cc(-c2cn3c(-c4c(F)cc(O)cc4F)c(C4CC4)nc3cn2)ccc1F	5.19	EC50 (Schistosoma mansoni [5]): 4.48 nM
Cn1cc(-c2cn3c(-c4ccc(O)cc4)cnc3cn2)ccc1=O	> 25000	
Cc1noc(C)c1-c1cn2c(-c3ccc(O)cc3)cnc2cn1	> 25000	Vd [9]: 0.493 L/kg; clearance [6]: 140 mL/min/kg; half-life [11]: 3.65 min; bioavailability [7]: 0.01%; AUC(0-inf) [8]: 61.2 ng·h/mL; Tmax [4]: 0.6 min
NC(=O)c1cccc(-c2cn3c(-c4ccc(O)cc4)cnc3cn2)c1	> 25000	
Oc1ccc(-c2cnc3cnc(-c4ccnc(C(F)(F)F)c4)cn23)cc1	> 25000	
COc1c(O)cccc1-c1c(C(C)C)nc2cnc(-c3cccc(C(F)(F)F)c3)cn12	1320	EC50 (Schistosoma mansoni [5]): 1760 nM
NC(=O)Cc1cccc(-c2cn3c(-c4ccc(O)cc4)cnc3cn2)c1	> 25000	
Cn1ncc2cccc(-c3cn4c(-c5ccc(O)cc5)cnc4cn3)c21	> 25000	
Oc1ccc(-c2cnc3cnc(-c4cccc(C(F)(F)F)c4)cn23)c(Cl)c1	4260	
Oc1ccc(-c2cnc3cnc(-c4ccc5[nH]ncc5c4)cn23)cc1	> 25000	
CC(C)c1nc2cnc(-c3cccc(Br)c3)cn2c1-c1ccc2[nH]ncc2c1F	26.6	EC50 (Schistosoma mansoni [5]): 36 nM
COc1ccc(C(C)C)cc1-c1cn2c(-c3ccc(O)cc3)cnc2cn1	6060	
Cn1nccc1-c1cn2c(-c3ccc(O)cc3)cnc2cn1	> 25000	
COc1cc(-c2cn3c(-c4ccc(O)cc4)cnc3cn2)ccn1	> 25000	
Oc1ccc(-c2cnc3cnc(-c4cnc(-c5ccccc5)o4)cn23)cc1	> 25000	
Oc1ccc(-c2cnc3cnc(-c4cnn(CC5CC5)c4)cn23)cc1	> 25000	
CN(C)Cc1cccc(-c2cn3c(-c4ccc(O)cc4)cnc3cn2)c1	24600	
Fc1ccc(-c2cn3c(-c4ccc5[nH]ncc5c4F)c(C(F)(F)F)nc3cn2)cc1Br	34.4	EC50 (Schistosoma mansoni [5]): 47.9 nM

SMILES	EC50 (Schistosoma mansoni [2]) [nM]	further results
Cc1n[nH]c(C)c1-c1cn2c(-c3ccc(O)cc3)cnc2cn1	> 25000	
Oc1ccc(-c2cnc3cnc(-c4cccc(C(F)(F)F)c4F)cn23)cc1	> 25000	
Cc1c(-c2cn3c(-c4ccc(O)cc4)cnc3cn2)cnn1C	> 25000	
CN(C)C(=O)c1cccc(-c2cn3c(-c4ccc(O)cc4)cnc3cn2)c1	> 25000	
Oc1ccc(-c2cnc3cnc(-c4ccc5cn[nH]c5c4)cn23)cc1	25000	
CC(C)c1nc2cnc(-c3ccc(F)c(C(F)(F)F)c3)cn2c1-c1c(F)ccc(O)c1F	320	EC50 (Schistosoma mansoni [5]): 455 nM
COc1cc(O)ccc1-c1c(C(C)C)nc2cnc(-c3cccc(C(F)(F)F)c3)cn12	1050	EC50 (Schistosoma mansoni [5]): 918 nM
COc1cc(-c2c(C)nc3cnc(-c4cccc(C(F)(F)F)c4)cn23)ccc1O	1270	EC50 (Schistosoma mansoni [5]): < 640 nM
CC(C)c1cccc(-c2ccc3nnc(-c4ccc(O)cc4)n3c2)c1	> 25000	
CC(C)Oc1cccc(-c2cn3c(-c4ccc(O)cc4)cnc3cn2)c1	5310	EC50 (Schistosoma mansoni [5]): 4430 nM
COc1ccc(-c2nnc3ccc(-c4cccc(C(C)C)c4)cn23)cc1O	9740	
Oc1ccc(-c2cnc3cnc(C4=CCOCC4)cn23)cc1	> 25000	
OCCc1cccc(-c2cn3c(-c4ccc(O)cc4)cnc3cn2)c1	> 25000	
CN(C)S(=O)(=O)c1cccc(-c2cn3c(-c4ccc(O)cc4)cnc3cn2)c1	> 25000	
CS(=O)(=O)c1cncc(-c2cn3c(-c4ccc(O)cc4)cnc3cn2)c1	> 25000	
Fc1ccc(-c2cn3c(-c4ccc5[nH]ncc5c4F)c(C(F)(F)F)nc3cn2)cc1C1CCC1	59.1	EC50 (Schistosoma mansoni [5]): 45.8 nM; concentration at 4 h [3]: 123 ng/mL; CC50 [1]: 6090 nM; Vd [9]: 3.77 L/kg; clearance [6]: 35.7 mL/min/kg; concentration at 24 h [10]: 3.2 ng/mL; half-life [11]: 132 min; bioavailability [7]: 121%; AUC(0-inf) [8]: 230 ng·h/mL; Tmax [4]: 79.8 min
C#CCOc1cc(-c2cn3c(-c4ccc5[nH]ncc5c4F)c(C(F)(F)F)nc3cn2)ccc1F	21	EC50 (Schistosoma mansoni [5]): 10.4 nM
Oc1cc(F)c(-c2c(CC(F)(F)F)nc3cnc(-c4ccc(F)c(C(F)(F)F)c4)cn23)c(F)c1	139	EC50 (Schistosoma mansoni [5]): 79.3 nM
CC(C)c1nc2cnc(-c3ccc(F)c(C(F)(F)F)c3)cn2c1-c1ccc2[nH]cnc2c1F	658	EC50 (Schistosoma mansoni [5]): 904 nM
